F508del corr: correctors of CFTR F508del function in bronchial epithelial cells; CFBE cells, YFP halide quenching; stimulated with forskolin plus potentiator P3; % fluorescence drop versus neutral controls; activity (quench increase), % at 7.58 µM; hit rate 0.36% among 350,000;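 active = mean added fluorescence quench of at least 8% versus neutral control, with both replicates also reaching 8%; inconclusive = only one of the mean or replicate conditions met; inactive = mean below 8% and not both replicates reaching 8%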;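 also: cells transiently co-express mutant CFTR-F508del with the halide-sensitive YFP; corrector assay measuring rescue of mutant channel to the surface after 24 h compound exposure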
FGF22 binding: FGF22 (human) thermal shift binding; Q9HCT0; recombinant FGF22 thermal shift, SYPRO orange fluorescence; percent of sucrose octasulfate shift, DMSO zero; activity (Tm shift, normalised), % at 9.99 µM; hit rate 1.5% among 340,000; AID 651658;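 active = mean Tm shift, scaled 0 neutral to 100 positive control, at about 1.3% or above, every replicate too, limit read from the data; inconclusive = no clear call, values can overlap the other calls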
Target sequence (Q9HCT0 whole entry, looked up): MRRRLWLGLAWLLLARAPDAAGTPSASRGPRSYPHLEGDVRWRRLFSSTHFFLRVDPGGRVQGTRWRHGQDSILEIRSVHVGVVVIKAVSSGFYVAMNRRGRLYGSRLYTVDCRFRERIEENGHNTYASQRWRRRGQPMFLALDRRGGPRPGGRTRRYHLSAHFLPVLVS
E-sel inducer: E-selectin induction on HUVECs; P16581; HUVEC E-selectin immunofluorescence imaging; normalized: neutral wells 0, TNF-alpha wells 100; activation, % at 7.58 µM; hit rate 0.37% among 260,000; AID 686992;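 active = mean E-selectin-positive cell signal at least 10% of the positive control, reached in at least 60% of replicates, without over 20% cell loss; inconclusive = no rule given, readout overlaps actives, possibly toxicity-flagged; inactive = the rest, including those meeting only one limit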
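Test system – human umbilical vein endothelial cells (HUVEC), E-selectin induction · Input – 3,000 HUVEC seeded per well · Buffer or medium – EGM-2, gelatin · Compound dosing – single-point compound dose · Detection – immunofluorescence imaging · Measure – percent E-selectin-positive cells · Controls – TNF-alpha high, DMSO low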
DENV2 CPE: protects cells from dengue virus 2 cytopathic effect; DENV2-infected cells, cytopathic effect rescue, plate reader; CPE inhibition, % at 9.99 µM; hit rate 1.7% among 350,000; in the data active = CPE inhibition above about 20%, passing the limit was not always enough; inconclusive = no clear call, values can overlap the other calls; tested in BHK-21 cells;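 also: 0% = median of neutral control wells and 100% = median of positive control wells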
ERAP1 HTS inh: inhibitors of human ERAP1 aminopeptidase; AID 652197; inhibition, % at 10.7 µM; Q9NZ08; recombinant ERAP1, Leu-AMC fluorescence, 60 min; hit rate 0.15% among 340,000;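 active = mean replicate inhibition of at least 30%, or all replicates individually reaching that 30% level; inactive = mean below 30% and not every replicate reaching it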;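 also: 0% = neutral control wells and 100% = L-leucinethiol positive control wells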
The depositor's hits bear a star; ? = inconclusive; / = not tested or not shown. Compounds with a hit are over-represented: about 3.7% of the library has one in this group of screens.

SMILES	F508del corr	FGF22 binding	E-sel inducer	DENV2 CPE	ERAP1 HTS inh
CCOC(=O)CNC(=S)N(Cc1cccs1)C1CCCCC1	/	0	/	21*	3
COc1ccc2c3c(n(C)c2c1)[C@H](CO)N(S(C)(=O)=O)CC31CCN(CC2CC2)CC1	-2	0	0	-8	5
C[C@@H]1CN([C@@H](C)CO)C(=O)Cc2cc(NC(=O)c3ccncc3)ccc2O[C@@H]1CN(C)C(=O)Nc1ccc(C(F)(F)F)cc1	2	0	74*	1	1
COc1ccccc1C#Cc1ccc([C@H]2[C@@H](CO)N3CCCCN(CCC(F)(F)F)C[C@H]23)cc1	1	0	0	-12	0
O=C(CCN1CCCCC1)NCC[C@H]1CC[C@H](NC(=O)C2CCCCC2)[C@H](CO)O1	/	/	0	/	/
CNC[C@H]1Oc2ccc(NS(=O)(=O)c3cn(C)cn3)cc2CC(=O)N([C@@H](C)CO)C[C@H]1C	0	/	0	0	3
CS(=O)(=O)Nc1ccc2c(c1)[C@H]1C[C@H](CC(=O)NCC3CC3)O[C@H](CO)[C@H]1O2	-1	0	0	11	2
COc1cccc(S(=O)(=O)N(C)C[C@H]2Oc3ncc(-c4cccc(C(=O)N(C)C)c4)cc3C(=O)N([C@H](C)CO)C[C@@H]2C)c1	3	0	-1	-3	1
C[C@H]1CN([C@@H](C)CO)C(=O)c2cccc(NS(=O)(=O)c3ccc(F)cc3)c2O[C@H]1CN(C)Cc1ccc(C(=O)Nc2ccccc2N)cc1	0	0	1	22*	2
CCCN(C)C[C@H]1Oc2ncc(C#CC3(O)CCCC3)cc2C(=O)N([C@@H](C)CO)C[C@H]1C	0	-1	0	9	3
CC(=O)Nc1cncc(-c2ccccc2C(C)=O)n1	3	0	0	-6	-2
O=C(/C=C/c1ccccc1Cl)Nc1ccccc1	2	1.5*	1	-1	-3
O=C(CC1CC1)N[C@@H]1C[C@@H]2O[C@@H](CO)CC[C@@H]2O[C@@H]1CCc1ccc(C#Cc2ccccc2)cc1	2	/	/	4	9
Cc1cccc(C(=O)OCC(=O)NCc2ccc(Cl)cc2)c1	0	0	1	29*	6
O=C1c2oc3ccccc3c(=O)c2C(c2cccc(O)c2)N1CCCN1CCOCC1 (configuration not stated)	-1	0	1	6	/
C[C@H](CO)N1C[C@H](C)[C@H](CN(C)S(=O)(=O)c2ccc(Cl)cc2)Oc2c(NC(=O)C3CCCCC3)cccc2C1=O	-2	-1	36*	-2	-2
CCN(Cc1nc(-c2ccc(C)cc2)no1)C(=O)c1ccco1	-3	0	/	-1	1
CCC(=O)Nc1ccc2c(c1)C(=O)N(C)C[C@@H](OC)[C@H](C)CN(C(=O)c1ccccn1)[C@H](C)CO2	-3	0	0	43*	2
C[C@@H]1CN([C@@H](C)CO)C(=O)c2cc(NC(=O)c3ccccc3)ccc2O[C@@H](C)CCCCO[C@H]1CN(C)C(=O)c1ccccc1	-4	0	/	8	3
Cc1ccc2c(c1)c1c(n2CC(O)Cn2c(C)nc3ccccc32)CCCC1 (configuration not stated)	1	0	69*	-4	7
COc1ccc(S(=O)(=O)N[C@@H]2C=C[C@@H](CC(=O)NCCc3ccccc3)O[C@H]2CO)cc1	-1	-1	0	-3	0
COc1ccc(CCNC(=O)CN(c2cc([N+](=O)[O-])ccc2OC)S(C)(=O)=O)cc1	4	43*	0	-8	-9
O=C(Nc1ccc(Cl)cc1)N1C[C@@H]2[C@H](c3ccccc31)[C@H](CO)N2C(=O)c1ccccn1	0	0	0	/	/
C[N+](C)(C)CCCCCC(=O)/C=N/O	1	0	0	2	15
COC(=O)c1cccc(NC(=S)Nc2cc(Cl)ccc2OC)c1	-2	43*	1	2	-1
COc1ccc(NC(=O)C(=O)c2cn(CC(=O)N3CCCC3)c3ccccc23)cc1OC	9.3*	0	0	6	-3
N/C(Cc1nc(-c2ccc(F)cc2)cs1)=N\O	1	0	/	-4	/
C[C@@H]1CCCCO[C@@H](CN(C)S(=O)(=O)c2cccs2)[C@H](C)CN([C@H](C)CO)C(=O)c2cc(NC(=O)CCC(F)(F)F)ccc2O1	-1	0	0	?	3
